Experimental data as given in ChEMBL document CHEMBL4007508, “Discovery and Pre-Clinical Characterization of Third-Generation 4-H Heteroaryldihydropyrimidine (HAP) Analogues as Hepatitis B Virus (HBV) Capsid Inhibitors” (J Med Chem, 2017).
Activity calls are given as the source filed them. The rule behind the calls is not given here.

How the values were obtained:
[1] = test system: Hepatitis B virus; assay: Antiviral activity against HBV infected in human HepG2(2.2.15) cells assessed as decrease in HBV genome replication after 5 days by qPCR method; type: functional, cell-based; conditions: HepG2 2.2.15, 120 h
How it was run: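 HepG2.2.15 cells (stable HBV genome, Hep G2-derived; DMEM-F12, 10% FBS, penicillin/streptomycin, 0.5 mg/mL G418) seeded 3 × 10^4/well, incubated overnight at 37 °C. Compounds serially half-log diluted in DMSO, then in medium; final DMSO 0.5%. HBV DNA extracted and quantified by qPCR.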

[2] = Cytotoxicity against HBV infected human HepDE19 cells assessed as decrease in cell viability after 5 days by CCK8 assay; type: cell-based
How it was run: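 Tetracycline-inducible HBV HepDE19 cells seeded 5 × 10^3/well and treated with compounds. After 5 days, viability read by CCK-8 (2 h, 37 °C; absorbance 450 and 630 nm).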

[3] = Selectivity index, ratio of CC50 for HBV infected human HepDE19 cells to EC50 for HBV infected in human HepG2(2.2.15) cells
How it was run: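 Selectivity index calculated as CC50 (HepDE19, CCK-8 viability after 5 days) divided by EC50 (HBV DNA reduction in HepG2.2.15 cells, qPCR).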

[4] = test system: Hepatocyte; assay: Induction of CYP3A4 mRNA expression in human primary hepatocyte after 24 hrs by real-time PCR relative to rifampicin; type: ADME, cell-based; design: concentration or dose not given beside the values; conditions: hepatocytes
How it was run: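 CYP3A4 mRNA levels measured in primary human hepatocytes and expressed relative to the positive control rifampicin at 10 μM.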

[5] = Solubility of compound in phosphate buffer at pH 6.5 after one night incubation by HPLC-UV method; type: physicochemical
[6] = Apparent partition coefficient, log D of the compound at pH 7.4; type: physicochemical; conditions: octanol/water
[7] = Acid ionization constant, pKa of the compound; type: physicochemical
[8] = Base ionization constant, pKa of the compound; type: physicochemical
[9] = Permeability of the compound at 150 uM after 18 hrs by PAMPA; type: physicochemical; conditions: read-out: permeability
[10] = Fraction unbound in human plasma at 1000 nM after 5 hrs by LC-MS/MS analysis; type: ADME, cell-free
[11] = Fraction unbound in mouse plasma at 1000 nM after 5 hrs by LC-MS/MS analysis; type: ADME, cell-free
[12] = Half life in mouse at 1 mg/kg, iv by LC-MS/MS analysis; type: ADME, organism-based; conditions: in vivo
How it was run: (§1)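 Single-dose mouse PK following standard procedures: IV 1 mg/kg and PO 3 mg/kg. Plasma CL, Vss, IV t1/2, PO Cmax, AUC(0−∞) in plasma (IV and PO) and liver (PO), and oral bioavailability F derived. Liver/plasma ratio uses the PO AUC(0−∞) values.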

[13] = Volume of distribution at steady state in mouse at 1 mg/kg, iv by LC-MS/MS analysis; type: ADME, organism-based; conditions: in vivo, read-out: Vdss; how it was run: as §1
[14] = Plasma clearance in mouse at 1 mg/kg, iv by LC-MS/MS analysis; type: ADME, organism-based; how it was run: as §1
[15] = Cmax in mouse at 3 mg/kg, po by LC-MS/MS analysis; type: ADME, organism-based; design: dose 3 mg/kg, route oral; conditions: in vivo; how it was run: as §1
[16] = AUC (0 to infinity) in mouse at 1 mg/kg, iv by LC-MS/MS analysis; type: ADME, organism-based; design: dose 1 mg/kg, time infinity, route intravenous; conditions: in vivo; how it was run: as §1
[17] = AUC (0 to infinity) in mouse plasma at 3 mg/kg, po by LC-MS/MS analysis; type: ADME, organism-based; design: dose 3 mg/kg, route oral, time infinity; how it was run: as §1
[18] = Oral bioavailability in mouse at 3 mg/kg, by LC-MS/MS analysis; type: ADME, organism-based; conditions: in vivo; how it was run: as §1
[19] = AUC (0 to infinity) in mouse liver at 3 mg/kg, po by LC-MS/MS analysis; type: ADME, organism-based; design: dose 3 mg/kg, time infinity, route oral; how it was run: as §1
[20] = Ratio of AUC (0 to infinity) in mouse liver at 3 mg/kg, po to AUC (0 to infinity) in mouse plasma at 3 mg/kg, po by LC-MS/MS analysis; type: ADME, organism-based; conditions: liver and plasma, read-out: Ratio AUC; how it was run: as §1
[21] = test system: Hepatitis B virus; assay: Antiviral activity against HBV infected in hydrodynamic injection BALB/c mouse model assessed as reduction of viral DNA copy numbers in liver at 3 to 12.5 mg/kg, po bid after 5 days by real-time PCR method; type: functional, organism-based
How it was run: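 Female BALB/c mice hydrodynamically injected via tail vein with replication-competent HBV DNA plasmid. From 20 h post-injection, dosed orally for 5 days: 3 or 12.5 mg/kg twice daily, with vehicle and entecavir 0.1 mg/kg once daily as controls. Liver HBV DNA copies measured by real-time qPCR; six mice per group, SEM.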

[22] = Glutathione reactivity assessed as adduct formation of the compound
[23] = molecular target: Voltage-gated inwardly rectifying potassium channel KCNH2 (Homo sapiens, UniProt Q12809); assay: (§2) Inhibition of human ERG
Voltage-gated inwardly rectifying potassium channel KCNH2, sequence (Q12809 whole entry): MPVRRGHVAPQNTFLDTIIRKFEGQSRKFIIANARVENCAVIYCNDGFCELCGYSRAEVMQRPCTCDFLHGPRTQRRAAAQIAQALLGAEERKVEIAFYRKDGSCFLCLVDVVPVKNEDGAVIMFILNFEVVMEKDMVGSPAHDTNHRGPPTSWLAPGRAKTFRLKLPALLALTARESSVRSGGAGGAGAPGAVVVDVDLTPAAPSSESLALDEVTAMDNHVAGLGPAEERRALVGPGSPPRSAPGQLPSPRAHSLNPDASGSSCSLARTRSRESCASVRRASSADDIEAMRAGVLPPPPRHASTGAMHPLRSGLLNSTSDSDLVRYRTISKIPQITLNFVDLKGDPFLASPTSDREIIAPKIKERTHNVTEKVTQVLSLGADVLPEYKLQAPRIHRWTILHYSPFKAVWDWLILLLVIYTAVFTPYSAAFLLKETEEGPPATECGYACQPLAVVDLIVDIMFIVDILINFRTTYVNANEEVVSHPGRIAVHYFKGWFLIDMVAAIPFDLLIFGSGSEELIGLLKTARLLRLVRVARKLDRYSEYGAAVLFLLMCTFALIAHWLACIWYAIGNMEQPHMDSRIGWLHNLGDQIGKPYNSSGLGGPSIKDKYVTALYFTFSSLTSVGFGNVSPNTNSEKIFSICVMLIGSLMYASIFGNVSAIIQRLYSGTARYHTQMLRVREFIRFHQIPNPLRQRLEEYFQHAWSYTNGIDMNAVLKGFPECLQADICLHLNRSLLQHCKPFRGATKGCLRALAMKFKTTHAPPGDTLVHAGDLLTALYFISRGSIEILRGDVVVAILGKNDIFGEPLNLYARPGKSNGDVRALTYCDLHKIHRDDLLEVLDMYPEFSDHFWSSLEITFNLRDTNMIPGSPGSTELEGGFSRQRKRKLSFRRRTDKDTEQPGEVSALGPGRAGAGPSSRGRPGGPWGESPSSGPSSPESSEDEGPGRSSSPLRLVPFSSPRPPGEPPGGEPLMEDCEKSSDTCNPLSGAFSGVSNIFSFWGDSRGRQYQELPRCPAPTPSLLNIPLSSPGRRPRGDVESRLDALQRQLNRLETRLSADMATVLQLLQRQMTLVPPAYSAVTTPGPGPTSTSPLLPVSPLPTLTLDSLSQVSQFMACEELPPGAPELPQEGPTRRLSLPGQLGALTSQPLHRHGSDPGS

[24] = molecular target: hERG (KCNH2) (Homo sapiens, UniProt Q12809); assay: as §2
hERG (KCNH2), sequence (Q12809 whole entry): as above

[25] = test system: Salmonella typhimurium; assay: Mutagenicity in Salmonella typhimurium by Ames test; type: toxicity; conditions: salmonella enterica subsp. enterica serovar typhimurium
[26] = molecular target: T1, Cytochrome P450 3A4 (Homo sapiens, UniProt P08684); assay: Inhibition of CYP3A4 (unknown origin); type: ADME
T1 sequence (P08684 whole entry): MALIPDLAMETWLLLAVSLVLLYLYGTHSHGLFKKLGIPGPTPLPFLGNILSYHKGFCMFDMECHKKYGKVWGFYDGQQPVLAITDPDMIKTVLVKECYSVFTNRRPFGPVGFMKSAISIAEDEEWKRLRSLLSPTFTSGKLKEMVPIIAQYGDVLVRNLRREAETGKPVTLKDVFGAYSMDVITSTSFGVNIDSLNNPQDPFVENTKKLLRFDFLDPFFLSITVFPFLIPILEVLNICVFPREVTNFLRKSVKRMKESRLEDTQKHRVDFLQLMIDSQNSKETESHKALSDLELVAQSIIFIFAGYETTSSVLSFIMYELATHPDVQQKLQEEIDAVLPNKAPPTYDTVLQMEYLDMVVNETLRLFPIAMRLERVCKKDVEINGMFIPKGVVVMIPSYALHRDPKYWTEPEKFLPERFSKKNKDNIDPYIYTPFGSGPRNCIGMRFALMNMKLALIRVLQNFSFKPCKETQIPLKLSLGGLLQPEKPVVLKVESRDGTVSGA
How it was run: (§3)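 CYP inhibition IC50 measured in a panel of five enzymes: CYP3A4, 2D6, 2C9, 2C19 and 1A2.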

[27] = molecular target: Cytochrome P450 2D6 (Homo sapiens, UniProt P10635); assay: Inhibition of CYP2D6 (unknown origin); type: ADME; how it was run: as §3
Cytochrome P450 2D6, sequence (P10635 whole entry): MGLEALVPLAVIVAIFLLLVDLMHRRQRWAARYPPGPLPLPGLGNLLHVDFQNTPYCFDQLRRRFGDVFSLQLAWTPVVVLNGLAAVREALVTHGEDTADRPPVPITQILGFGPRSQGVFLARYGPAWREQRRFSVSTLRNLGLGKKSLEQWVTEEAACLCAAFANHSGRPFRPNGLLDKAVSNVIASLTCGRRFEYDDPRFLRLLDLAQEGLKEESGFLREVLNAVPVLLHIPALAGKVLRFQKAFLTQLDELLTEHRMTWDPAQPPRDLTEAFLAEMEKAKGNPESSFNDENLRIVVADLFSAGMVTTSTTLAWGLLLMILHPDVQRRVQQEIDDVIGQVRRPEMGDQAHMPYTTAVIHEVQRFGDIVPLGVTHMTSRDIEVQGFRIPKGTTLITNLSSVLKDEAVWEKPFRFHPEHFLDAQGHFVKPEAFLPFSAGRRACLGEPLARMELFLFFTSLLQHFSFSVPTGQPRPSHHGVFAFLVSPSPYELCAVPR

[28] = molecular target: Cytochrome P450 2C9 (Homo sapiens, UniProt P11712); assay: Inhibition of CYP2C9 (unknown origin); type: ADME; how it was run: as §3
Cytochrome P450 2C9, sequence (P11712 whole entry): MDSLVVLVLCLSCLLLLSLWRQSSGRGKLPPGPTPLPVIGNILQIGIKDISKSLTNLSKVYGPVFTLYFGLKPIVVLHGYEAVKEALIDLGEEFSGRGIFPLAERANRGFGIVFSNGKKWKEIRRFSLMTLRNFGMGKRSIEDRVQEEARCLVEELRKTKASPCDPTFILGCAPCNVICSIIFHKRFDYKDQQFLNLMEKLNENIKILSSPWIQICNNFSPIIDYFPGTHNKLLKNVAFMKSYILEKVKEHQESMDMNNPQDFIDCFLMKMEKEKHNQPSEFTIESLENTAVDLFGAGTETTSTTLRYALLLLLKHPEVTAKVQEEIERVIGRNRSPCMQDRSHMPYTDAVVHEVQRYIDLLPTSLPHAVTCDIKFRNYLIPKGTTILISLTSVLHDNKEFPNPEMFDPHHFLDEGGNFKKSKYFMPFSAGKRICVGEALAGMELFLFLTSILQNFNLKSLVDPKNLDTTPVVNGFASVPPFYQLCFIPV

[29] = molecular target: Cytochrome P450 2C19 (Homo sapiens, UniProt P33261); assay: Inhibition of CYP2C19 (unknown origin); type: ADME; how it was run: as §3
Cytochrome P450 2C19, sequence (P33261 whole entry): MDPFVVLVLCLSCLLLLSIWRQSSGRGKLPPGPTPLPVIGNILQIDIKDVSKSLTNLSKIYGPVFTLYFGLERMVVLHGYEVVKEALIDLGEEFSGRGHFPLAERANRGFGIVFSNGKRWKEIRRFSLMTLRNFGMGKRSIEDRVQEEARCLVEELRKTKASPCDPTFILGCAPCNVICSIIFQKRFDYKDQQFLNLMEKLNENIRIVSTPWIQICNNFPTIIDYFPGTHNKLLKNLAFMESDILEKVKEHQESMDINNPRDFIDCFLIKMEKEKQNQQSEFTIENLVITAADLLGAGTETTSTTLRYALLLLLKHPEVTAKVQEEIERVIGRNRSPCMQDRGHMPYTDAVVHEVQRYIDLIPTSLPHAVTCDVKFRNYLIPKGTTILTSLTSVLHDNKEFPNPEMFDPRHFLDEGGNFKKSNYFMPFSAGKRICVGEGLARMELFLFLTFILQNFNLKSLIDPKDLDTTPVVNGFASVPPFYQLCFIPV

[30] = molecular target: T2, Cytochrome P450 1A2 (Homo sapiens, UniProt P05177); assay: Inhibition of CYP1A2 (unknown origin); type: ADME; how it was run: as §3
T2 sequence (P05177 whole entry): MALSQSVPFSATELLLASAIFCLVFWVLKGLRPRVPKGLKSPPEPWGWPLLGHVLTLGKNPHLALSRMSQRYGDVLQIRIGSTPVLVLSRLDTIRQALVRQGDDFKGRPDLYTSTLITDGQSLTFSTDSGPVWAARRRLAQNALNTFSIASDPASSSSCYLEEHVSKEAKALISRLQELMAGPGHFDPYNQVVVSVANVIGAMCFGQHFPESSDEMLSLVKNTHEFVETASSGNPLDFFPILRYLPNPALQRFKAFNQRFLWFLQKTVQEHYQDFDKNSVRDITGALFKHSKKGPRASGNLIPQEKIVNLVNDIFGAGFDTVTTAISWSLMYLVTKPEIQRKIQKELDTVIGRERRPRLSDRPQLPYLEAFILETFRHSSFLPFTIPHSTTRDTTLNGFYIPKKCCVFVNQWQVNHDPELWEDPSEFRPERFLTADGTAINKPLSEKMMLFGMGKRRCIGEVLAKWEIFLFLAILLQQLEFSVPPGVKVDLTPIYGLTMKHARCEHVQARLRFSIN

[31] = molecular target: T1, Cytochrome P450 3A4; assay: Time dependent inhibition of CYP3A4 (unknown origin); type: ADME

COC(=O)C1=C(CN2CCOC[C@H]2C(=O)O)NC(c2nc(C(F)(F)F)cs2)=N[C@H]1c1ccc(F)cc1Cl
EC50 [1]: 0.003 µM
CC50 at 120 h [2]: > 100 µM
Ratio CC50/EC50 [3]: >33333
Activity [4]: 72%

CCOC(=O)C1=C(CN2CCOC[C@H]2C(=O)O)NC(c2nccs2)=N[C@H]1c1ccc(F)cc1Cl
EC50 [1]: 0.002 µM
CC50 at 120 h [2]: > 100 µM
Activity [4]: 183%

CCOC(=O)C1=C(CN2CCOC[C@H]2C(=O)O)NC(c2nccs2)=N[C@H]1c1cccc(F)c1Cl
EC50 [1]: 0.0008 µM
CC50 at 120 h [2]: > 100 µM
Ratio CC50/EC50 [3]: 125000
solubility [5]: > 679 µg/mL
logD [6]: 0.42
pKa [7]: 1.8
pKa [8]: 5.7
Papp at 18 h, 150 µM [9]: 3.3 ×10⁻⁶ cm/s
fraction unbound at 5 h, 1 µM [10]: 0.02
fraction unbound at 5 h, 1 µM [11]: 0.022
half-life [12]: 3 h
Vd [13]: 4.1 L/kg
clearance [14]: 66 mL/min/kg
Cmax [15]: 783 ng/mL
AUC(0-inf) [16]: 253 ng·h/mL
AUC(0-inf) [17]: 624 ng·h/mL
bioavailability [18]: 82%
AUC(0-inf) [19]: 2000 ng·h/mL
Kp [20]: 3.2
Activity [4]: 144%

COC(=O)C1=C(CN2CCO[C@H](C)[C@H]2C(=O)O)NC(c2nccs2)=N[C@H]1c1ccc(F)cc1Cl
EC50 [1]: 0.007 µM
CC50 at 120 h [2]: > 100 µM
solubility [5]: > 667 µg/mL
Activity [4]: 81%

COC(=O)C1=C(CN2CCOC[C@H]2C(=O)O)NC(c2nccs2)=N[C@H]1c1ccc(F)cc1Cl
Activity [21]: Active
Stability [22]: Stable

COC(=O)C1=C(CN2CCOC[C@H]2C(=O)O)N=C(c2nccs2)N[C@H]1c1ccc(F)cc1Cl
CC50 at 120 h [2]: > 100 µM
solubility [5]: > 666 µg/mL
inhibition (INH) [23]: Not Active
IC20 [24]: > 10 µM
logD [6]: 0.06
pKa [7]: 1.8
pKa [8]: 5.8
Papp at 18 h, 150 µM [9]: 1.4 ×10⁻⁶ cm/s
fraction unbound at 5 h, 1 µM [10]: 0.057
fraction unbound at 5 h, 1 µM [11]: 0.074
half-life [12]: 1.5 h
Vd [13]: 2.5 L/kg
Cmax [15]: 413 ng/mL
AUC(0-inf) [17]: 962 ng·h/mL
AUC(0-inf) [19]: 11800 ng·h/mL
Kp [20]: 12.3
Activity [25]: Non-Toxic
IC50 [26]: > 50 µM
IC50 [27]: > 50 µM
IC50 [28]: > 50 µM
IC50 [29]: > 50 µM
IC50 [30]: > 50 µM
TDI [31]: Not Active
Activity [4]: 111%

COC(=O)C1=C(CN2CCOC[C@H]2C(=O)O)NC(c2nccs2)=N[C@H]1c1ccc(F)c(F)c1C
EC50 [1]: 0.002 µM
CC50 at 120 h [2]: > 100 µM
Ratio CC50/EC50 [3]: >50000
solubility [5]: > 604 µg/mL
logD [6]: 0.44
pKa [7]: < 2.5
pKa [8]: 5.7
Papp at 18 h, 150 µM [9]: 2.7 ×10⁻⁶ cm/s
fraction unbound at 5 h, 1 µM [10]: 0.054
fraction unbound at 5 h, 1 µM [11]: 0.062
half-life [12]: 1.4 h
Vd [13]: 1.9 L/kg
clearance [14]: 44 mL/min/kg
Cmax [15]: 283 ng/mL
AUC(0-inf) [16]: 379 ng·h/mL
AUC(0-inf) [17]: 344 ng·h/mL
bioavailability [18]: 30%
AUC(0-inf) [19]: 9210 ng·h/mL
Kp [20]: 27
Activity [4]: 56%
